Source: ChEMBL document CHEMBL4706770, “SD-91 as A Potent and Selective STAT3 Degrader Capable of Achieving Complete and Long-Lasting Tumor Regression” (ACS Med Chem Lett, 2021)
The source made the active and inactive calls. The calls are words filed in the database; no cut-off is given here.

What was measured:
[1] = molecular target: T1, Signal transducer and activator of transcription 3 (Homo sapiens, UniProt P40763); experiment: Induction of STAT3 degradation in human SU-DHL-1 cells incubated for 4 hrs by western blot analysis; type: cell-based
Method in brief: (§1)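 Cells treated 4 h with compounds across 25 nM to 100 μM; STAT proteins detected by Western blot with GAPDH as loading control; STAT3 DC50 estimated by densitometry of STAT3 relative to GAPDH. Applies to MOLM-16 for all STATs, and to SU-DHL-1 and SUP-M2 for STAT3.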

[2] = molecular target: T1, Signal transducer and activator of transcription 3; experiment: Induction of STAT3 degradation in human MOLM-16 cells for 4 hrs by western blot analysis; type: cell-based; conditions: molm16; method in brief: as §1
[3] = test system: Mus musculus; experiment: In vivo induction of STAT1 degradation in SCID mouse xenografted with human MOLM16 cells assessed as reduction in STAT1 in tumor tissue at 50 mg/kg, iv measured after 24 hrs by immunoblotting analysis; type: functional, organism-based
Method in brief: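 SCID mice bearing MOLM-16 tumors given a single iv dose of 50 mg/kg or dosing vehicle. Tumor lysates immunoblotted for STAT3, STAT1 and STAT6 at time points from 1 h to at least 24 h.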

[4] = Drug uptake in SCID mouse xenografted with human MOLM16 cells assessed as drug level in plasma at 50 mg/kg, iv measured after 1 hrs by LC-MS/MS; type: ADME, organism-based
Method in brief: (§2)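 SCID mice bearing MOLM-16 xenografts given a single iv dose of 50 mg/kg. Concentrations of parent and hydrolysis product measured in plasma (ng/mL) and tumor tissue (ng/g) at 1, 6 and 24 h.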

[5] = Drug uptake in SCID mouse xenografted with human MOLM16 cells assessed as drug level in plasma at 50 mg/kg, iv measured after 6 hrs by LC-MS/MS; type: ADME, organism-based; method in brief: as §2
[6] = Drug uptake in SCID mouse xenografted with human MOLM16 cells assessed as drug level in plasma at 50 mg/kg, iv measured after 24 hrs by LC-MS/MS; type: ADME, organism-based; method in brief: as §2
[7] = Drug uptake in SCID mouse xenografted with human MOLM16 cells assessed as drug level in tumor tissue at 50 mg/kg, iv measured after 1 hrs by LC-MS/MS; type: ADME, organism-based; conditions: read-out: Drug uptake; method in brief: as §2
[8] = Drug uptake in SCID mouse xenografted with human MOLM16 cells assessed as drug level in tumor tissue at 50 mg/kg, iv measured after 6 hrs by LC-MS/MS; type: ADME, organism-based; conditions: read-out: Drug uptake; method in brief: as §2
[9] = Drug uptake in SCID mouse xenografted with human MOLM16 cells assessed as drug level in tumor tissue at 50 mg/kg, iv measured after 24 hrs by LC-MS/MS; type: ADME, organism-based; conditions: read-out: Drug uptake; method in brief: as §2
[10] = Antitumor activity against human MOLM16 cells xenografted in SCID mouse assessed as tumor regression at 50 mg/kg, iv administered weekly measured after 2 weeks; type: functional
Method in brief: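 SCID mice bearing MOLM-16 xenografts given compound iv once weekly at 25 or 50 mg/kg. Tumor volume and body weight measured every 2 days. Growth inhibition expressed against vehicle-treated controls.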

[11] = molecular target: T1, Signal transducer and activator of transcription 3; experiment: Induction of STAT3 degradation in human SUP-M2 cells incubated for 4 hrs by western blot analysis; type: cell-based; method in brief: as §1
[12] = molecular target: T2, Signal transducer and activator of transcription 4 (Homo sapiens) (UniProt Q14765); experiment: Induction of STAT4 degradation in human SUP-M2 cells at 0.25 to 100 uM incubated for 14 hrs by Western blot analysis; type: cell-based; conditions: SUPM2, dose 0.25-100 µM
T2 sequence (whole entry): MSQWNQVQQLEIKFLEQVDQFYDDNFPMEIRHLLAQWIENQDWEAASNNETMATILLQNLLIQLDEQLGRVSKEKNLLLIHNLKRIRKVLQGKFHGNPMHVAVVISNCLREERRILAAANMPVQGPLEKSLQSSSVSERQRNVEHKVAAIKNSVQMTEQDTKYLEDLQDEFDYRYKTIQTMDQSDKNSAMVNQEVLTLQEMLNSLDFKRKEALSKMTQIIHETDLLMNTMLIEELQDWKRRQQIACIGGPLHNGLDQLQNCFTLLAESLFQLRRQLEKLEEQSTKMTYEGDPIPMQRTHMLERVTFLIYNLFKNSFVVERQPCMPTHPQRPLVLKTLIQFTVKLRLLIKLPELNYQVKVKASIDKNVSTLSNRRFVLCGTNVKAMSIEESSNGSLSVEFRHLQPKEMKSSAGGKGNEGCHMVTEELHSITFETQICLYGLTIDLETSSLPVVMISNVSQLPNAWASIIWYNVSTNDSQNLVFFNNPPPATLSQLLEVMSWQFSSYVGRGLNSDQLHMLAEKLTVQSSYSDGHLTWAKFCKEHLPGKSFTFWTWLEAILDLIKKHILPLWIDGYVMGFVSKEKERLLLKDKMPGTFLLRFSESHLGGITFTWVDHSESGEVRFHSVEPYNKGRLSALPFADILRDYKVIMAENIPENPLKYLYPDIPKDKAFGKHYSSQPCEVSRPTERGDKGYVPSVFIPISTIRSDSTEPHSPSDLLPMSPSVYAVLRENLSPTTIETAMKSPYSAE

[13] = molecular target: Protein cereblon/Signal transducer and activator of transcription 3 (Homo sapiens, UniProt P40763+Q96SW2); experiment: Protac activity at CRBN/STAT3 in human SUP-M2 cells assessed as degradation of STAT3 incubated for 4 hrs by western blot analysis; type: cell-based; method in brief: as §1
[14] = molecular target: T3, Protein cereblon/Signal transducer and activator of transcription 2 (Homo sapiens) (UniProt Q96SW2+P52630); experiment: Protac activity at CRBN/STAT2 in human MOLM16 cells assessed as STAT2 degradation at 0.25 to 100 uM incubated for 4 hrs by Western blot analysis; type: cell-based; conditions: dose 0.25-100 µM; method in brief: as §1
[15] = molecular target: T3, Protein cereblon/Signal transducer and activator of transcription 2 (Homo sapiens); experiment: Protac activity at CRBN/STAT2 in human SU-DHL-1 cells […] at 0.25 to 100 uM incubated for 4 hrs by Western blot analysis; type: cell-based; conditions: dose lower 0.25 µM
[16] = Drug uptake in SCID mouse xenografted with human MOLM16 cells assessed as (2-(((5S,8S,10aR)-8-(((S)-5-amino-1-(benzhydrylamino)-1,5-dioxopentan-2-yl)carbamoyl)-3-(8-(2-(2,6-dioxopiperidin-3-yl)-1-oxoisoindolin-4-yl)oct-7-yno yl)-6-oxodecahydropyrrolo[1,2-a][1,5]diazocin-5-yl)carbamoyl)-1H-indole-5-carbonyl)phosphonic acid level in tumor tissue at 50 mg/kg, iv measured after 24 hrs by LC-MS/MS; type: ADME, organism-based; conditions: in vivo; method in brief: as §2
[17] = Drug metabolism in complete cell culture medium assessed as (2-(((5S,8S,10aR)-8-(((S)-5-amino-1-(benzhydrylamino)-1,5-dioxopentan-2-yl)carbamoyl)-3-(8-(2-(2,6-dioxopiperidin-3-yl)-1-oxoisoindolin-4-yl)oct-7-ynoyl)-6-oxodecahydropyrrolo[1,2-a][1,5]diazocin-5-yl)carbamoyl)-1H-indole-5-carbonyl)phosphonic acid after 24 hrs by LC/MS/MS analysis
Method in brief: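 Parent compound incubated in the cell culture medium used for the cellular assays, with or without cells, at 37 °C. Percentages of the hydrolysis product and the glutarimide ring-opened product measured at time points up to 96 h.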

[18] = Stability of compound in buffer pH 8 assessed as conversion to (2-(((5S,8S,10aR)-8-(((S)-5-amino-1-(benzhydrylamino)-1,5-dioxopentan-2-yl)carbamoyl)-3-(8-(2-(2,6-dioxopiperidin-3-yl)-1-oxoisoindolin-4-yl)oct-7-ynoyl)-6-oxodecahydropyrrolo[1,2-a][1,5]diazocin-5-yl)carbamoyl)-1H-indole-5-carbonyl)phosphonic acid by measuring half life by LC/MS/MS analysis; type: physicochemical
Method in brief: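 SD-36 incubated in pH 8 buffer at room temperature; percentages of parent and hydrolysis products followed over time; half-life of conversion derived from the time course.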

T1 sequence (P40763 whole entry): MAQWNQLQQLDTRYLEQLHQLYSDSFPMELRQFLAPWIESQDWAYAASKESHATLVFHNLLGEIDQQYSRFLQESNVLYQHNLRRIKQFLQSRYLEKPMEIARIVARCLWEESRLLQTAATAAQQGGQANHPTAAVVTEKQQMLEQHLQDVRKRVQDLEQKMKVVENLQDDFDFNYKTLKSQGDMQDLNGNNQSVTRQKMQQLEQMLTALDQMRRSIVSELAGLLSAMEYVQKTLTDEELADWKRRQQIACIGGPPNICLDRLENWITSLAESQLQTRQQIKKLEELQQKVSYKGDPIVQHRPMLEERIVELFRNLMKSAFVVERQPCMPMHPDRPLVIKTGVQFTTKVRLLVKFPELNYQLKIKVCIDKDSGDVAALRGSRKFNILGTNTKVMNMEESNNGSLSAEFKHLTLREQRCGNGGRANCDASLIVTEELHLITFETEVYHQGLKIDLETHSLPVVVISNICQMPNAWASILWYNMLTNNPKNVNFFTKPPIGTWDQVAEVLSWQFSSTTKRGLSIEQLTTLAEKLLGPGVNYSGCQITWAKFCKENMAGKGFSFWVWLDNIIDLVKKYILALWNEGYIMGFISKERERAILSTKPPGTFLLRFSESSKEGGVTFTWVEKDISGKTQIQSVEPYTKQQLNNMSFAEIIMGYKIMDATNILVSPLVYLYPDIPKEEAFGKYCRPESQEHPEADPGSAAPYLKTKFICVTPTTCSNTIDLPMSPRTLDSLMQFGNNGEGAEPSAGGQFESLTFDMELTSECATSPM
T3 sequence (P52630 whole entry, looked up): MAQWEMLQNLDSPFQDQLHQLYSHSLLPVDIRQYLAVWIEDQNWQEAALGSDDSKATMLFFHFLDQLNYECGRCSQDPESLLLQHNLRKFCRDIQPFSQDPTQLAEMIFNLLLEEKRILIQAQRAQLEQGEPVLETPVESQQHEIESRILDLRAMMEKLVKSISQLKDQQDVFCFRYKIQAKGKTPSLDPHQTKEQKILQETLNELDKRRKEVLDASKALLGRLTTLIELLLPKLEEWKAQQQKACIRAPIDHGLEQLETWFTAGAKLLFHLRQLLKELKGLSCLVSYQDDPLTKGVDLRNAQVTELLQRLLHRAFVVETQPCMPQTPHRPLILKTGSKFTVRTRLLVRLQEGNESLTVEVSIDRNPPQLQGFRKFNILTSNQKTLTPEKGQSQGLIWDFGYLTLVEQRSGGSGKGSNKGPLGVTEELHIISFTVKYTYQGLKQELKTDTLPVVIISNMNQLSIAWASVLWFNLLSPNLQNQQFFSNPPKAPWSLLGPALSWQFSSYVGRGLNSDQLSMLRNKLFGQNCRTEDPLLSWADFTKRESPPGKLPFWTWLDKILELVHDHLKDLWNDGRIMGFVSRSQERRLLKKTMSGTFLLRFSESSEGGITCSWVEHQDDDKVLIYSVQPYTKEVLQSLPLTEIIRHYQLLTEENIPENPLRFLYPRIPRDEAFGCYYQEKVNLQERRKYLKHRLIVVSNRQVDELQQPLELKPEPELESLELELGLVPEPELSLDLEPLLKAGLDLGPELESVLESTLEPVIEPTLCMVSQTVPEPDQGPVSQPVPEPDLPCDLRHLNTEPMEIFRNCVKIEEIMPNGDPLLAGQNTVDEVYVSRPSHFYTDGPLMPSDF
T3 sequence (Q96SW2 whole entry, looked up): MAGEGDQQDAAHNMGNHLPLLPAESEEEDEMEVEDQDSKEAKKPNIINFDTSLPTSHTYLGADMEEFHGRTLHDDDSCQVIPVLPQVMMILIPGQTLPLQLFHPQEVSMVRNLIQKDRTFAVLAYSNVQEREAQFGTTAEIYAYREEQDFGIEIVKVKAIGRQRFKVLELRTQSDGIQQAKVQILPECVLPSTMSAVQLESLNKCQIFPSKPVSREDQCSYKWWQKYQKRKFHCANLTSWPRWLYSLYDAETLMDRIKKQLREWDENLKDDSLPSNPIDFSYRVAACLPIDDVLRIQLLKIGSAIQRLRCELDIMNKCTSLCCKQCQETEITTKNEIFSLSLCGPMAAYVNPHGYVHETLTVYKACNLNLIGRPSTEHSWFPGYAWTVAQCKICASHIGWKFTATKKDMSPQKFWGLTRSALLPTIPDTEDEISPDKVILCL
Sequence of Protein cereblon/Signal transducer and activator of transcription 3 (P40763 whole entry): as the sequence (P40763 whole entry) above
Sequence of Protein cereblon/Signal transducer and activator of transcription 3 (Q96SW2 whole entry): as the sequence (Q96SW2 whole entry, looked up) above

Q: With `NC(=O)CC[C@H](NC(=O)[C@@H]1CC[C@@H]2CCN(C(=O)CCCCCC#Cc3cccc4c3CN(C3CCC(=O)NC3=O)C4=O)C[C@H](NC(=O)c3cc4cc(C(=O)P(=O)(O)O)ccc4[nH]3)C(=O)N21)C(=O)NC(c1ccccc1)c1ccccc1` (stereo not given in full) as the molecule, how does the DC50 [1] read?
A: 17 nM

Q: What about the DC50 [2] of the same molecule?
A: 120 nM

Q: What about the Activity [3] of the same molecule?
A: inactive

Q: And the concentration at 1 h [4]?
A: 85500 ng/mL

Q: And the concentration at 6 h [5]?
A: 49200 ng/mL

Q: What about the concentration at 24 h [6] of the same molecule?
A: 1360 ng/mL

Q: What about the concentration at 1 h [7] of the same molecule?
A: 16200 ng/g

Q: And the concentration at 6 h [8]?
A: 4780 ng/g

Q: What about the concentration at 24 h [9] of the same molecule?
A: 1800 ng/g

Q: What about the Activity [10] of the same molecule?
A: 100%

Q: What about the DC50 [11] of the same molecule?
A: 1200 nM

Q: With `CC(=O)N1CC[C@H]2CC[C@@H](C(=O)N[C@@H](CCC(N)=O)C(=O)NC(c3ccccc3)c3ccccc3)N2C(=O)[C@@H](NC(=O)c2cc3cc(C(=O)P(=O)(O)O)ccc3[nH]2)C1` as the molecule, how does the Activity [12] read?
A: inactive

Q: What does the source list for `NC(=O)CC[C@H](NC(=O)[C@@H]1CC[C@@H]2CCN(C(=O)CCCCCC#Cc3cccc4c3CN(C3CCC(=O)NC3=O)C4=O)C[C@H](NC(=O)c3cc4cc(C(F)(F)P(=O)(O)O)ccc4[nH]3)C(=O)N21)C(=O)NC(c1ccccc1)c1ccccc1` (stereo not given in full)?
A: DC50 [13]: 2500 nM; concentration at 1 h [4]: 103000 ng/mL; concentration at 6 h [5]: 1300 ng/mL; concentration at 24 h [6]: 58 ng/mL; concentration at 1 h [7]: 7720 ng/g; concentration at 6 h [8]: 580 ng/g; concentration at 24 h [9]: 275 ng/g; Activity [14]: inactive; Activity [15]: inactive; Drug uptake [16]: 396 ng/g; Drug metabolism [17]: 90%; t1/2 [18]: 22 h

Q: Which Activity [12] does the source give for `CC(=O)N1CC[C@H]2CC[C@@H](C(=O)N[C@@H](CCC(N)=O)C(=O)NC(c3ccccc3)c3ccccc3)N2C(=O)[C@@H](NC(=O)c2cc3cc(C(F)(F)P(=O)(O)O)ccc3[nH]2)C1` here?
A: inactive
